Article PMC7854954 (Clinical Pharmacology and Therapeutics, 2020)
Like-named read-outs stand apart in the source and are kept apart here.

Tests used:
[1] = Binding to patient plasma proteins; assay type: in vitro ADME; conditions: human, plasma of patients with cancer
[2] = Binding to brain tumor tissues; assay type: in vitro ADME; conditions: human, patient brain tumor tissue
[3] = In vitro metabolism in human liver microsomes; assay type: in vitro ADME; conditions: for K m / Vmax: HLM; for fuinc: HLM incubation; for microsomal CLint: human, pooled liver microsomes
[4] = In vitro metabolism in human intestinal microsomes; assay type: in vitro ADME; conditions: for fumic: HIM section, fraction unbound in microsomal incubation; for microsomal CLint: human, pooled intestinal microsomes
[5] = Passive transcellular permeability, parental MDCKII monolayers; assay type: in vitro ADME; conditions: dog, MDCK, pH 7.4
Summary of the method: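 Bidirectional transport (apical-to-basolateral and basolateral-to-apical) across parental MDCKII cell monolayers grown on transwell filters, with pH 7.4 in both apical and basolateral chambers. Apparent permeability is reported for each direction, along with the efflux ratio. Values are mean ± SD from at least three independent experiments, each run in duplicate.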

ABCB1 = ABCB1 (Homo sapiens, UniProt P08183); assay: Bidirectional permeability and efflux, MDCKII-ABCB1 monolayers; assay type: in vitro ADME; conditions: for CLABCB1,vitro: Blood-CSF barrier, Eq. 2; for Papp A→B at 1 h, 1 µM: human, MDCK-MDR1, pH 7.4
Chain of ABCB1 (P08183 whole entry): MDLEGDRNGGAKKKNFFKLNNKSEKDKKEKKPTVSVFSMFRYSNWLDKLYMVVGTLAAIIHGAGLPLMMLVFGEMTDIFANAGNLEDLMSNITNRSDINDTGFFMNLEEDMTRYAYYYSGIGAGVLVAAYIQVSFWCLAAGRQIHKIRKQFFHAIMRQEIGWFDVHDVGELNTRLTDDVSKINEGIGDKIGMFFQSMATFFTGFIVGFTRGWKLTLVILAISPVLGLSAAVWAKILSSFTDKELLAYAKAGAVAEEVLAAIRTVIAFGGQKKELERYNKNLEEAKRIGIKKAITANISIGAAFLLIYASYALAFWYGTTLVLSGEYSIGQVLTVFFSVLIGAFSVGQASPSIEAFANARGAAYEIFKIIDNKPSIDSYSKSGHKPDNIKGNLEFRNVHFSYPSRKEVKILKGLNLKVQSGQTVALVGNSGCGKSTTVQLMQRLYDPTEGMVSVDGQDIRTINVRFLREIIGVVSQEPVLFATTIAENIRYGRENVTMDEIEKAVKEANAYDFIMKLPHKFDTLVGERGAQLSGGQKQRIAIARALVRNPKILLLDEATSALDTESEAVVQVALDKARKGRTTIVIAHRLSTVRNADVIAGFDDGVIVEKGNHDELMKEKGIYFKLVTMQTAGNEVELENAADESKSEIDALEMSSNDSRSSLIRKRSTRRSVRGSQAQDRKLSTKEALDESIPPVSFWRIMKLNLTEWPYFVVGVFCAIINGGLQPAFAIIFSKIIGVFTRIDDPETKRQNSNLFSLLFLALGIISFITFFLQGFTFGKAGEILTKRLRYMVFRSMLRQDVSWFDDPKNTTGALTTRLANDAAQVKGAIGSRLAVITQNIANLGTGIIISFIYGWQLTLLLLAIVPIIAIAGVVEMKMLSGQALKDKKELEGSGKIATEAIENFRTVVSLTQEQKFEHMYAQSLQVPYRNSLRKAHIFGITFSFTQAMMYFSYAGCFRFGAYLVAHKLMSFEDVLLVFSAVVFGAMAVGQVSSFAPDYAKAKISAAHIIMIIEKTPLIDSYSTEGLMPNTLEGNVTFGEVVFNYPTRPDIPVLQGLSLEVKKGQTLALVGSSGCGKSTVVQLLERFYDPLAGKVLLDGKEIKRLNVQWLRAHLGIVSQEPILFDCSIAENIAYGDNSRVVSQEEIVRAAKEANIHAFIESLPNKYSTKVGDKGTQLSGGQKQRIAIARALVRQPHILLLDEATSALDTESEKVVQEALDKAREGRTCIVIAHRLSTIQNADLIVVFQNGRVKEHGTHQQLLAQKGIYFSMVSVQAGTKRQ

ABCG2 = molecular target: T1, ABCG2 (Homo sapiens, UniProt Q9UNQ0); assay: Bidirectional permeability and efflux, MDCKII-ABCG2 monolayers; assay type: in vitro ADME; conditions: for Papp A→B at 1 h, 1 µM: pH 7.4
T1 sequence (Q9UNQ0 1-655): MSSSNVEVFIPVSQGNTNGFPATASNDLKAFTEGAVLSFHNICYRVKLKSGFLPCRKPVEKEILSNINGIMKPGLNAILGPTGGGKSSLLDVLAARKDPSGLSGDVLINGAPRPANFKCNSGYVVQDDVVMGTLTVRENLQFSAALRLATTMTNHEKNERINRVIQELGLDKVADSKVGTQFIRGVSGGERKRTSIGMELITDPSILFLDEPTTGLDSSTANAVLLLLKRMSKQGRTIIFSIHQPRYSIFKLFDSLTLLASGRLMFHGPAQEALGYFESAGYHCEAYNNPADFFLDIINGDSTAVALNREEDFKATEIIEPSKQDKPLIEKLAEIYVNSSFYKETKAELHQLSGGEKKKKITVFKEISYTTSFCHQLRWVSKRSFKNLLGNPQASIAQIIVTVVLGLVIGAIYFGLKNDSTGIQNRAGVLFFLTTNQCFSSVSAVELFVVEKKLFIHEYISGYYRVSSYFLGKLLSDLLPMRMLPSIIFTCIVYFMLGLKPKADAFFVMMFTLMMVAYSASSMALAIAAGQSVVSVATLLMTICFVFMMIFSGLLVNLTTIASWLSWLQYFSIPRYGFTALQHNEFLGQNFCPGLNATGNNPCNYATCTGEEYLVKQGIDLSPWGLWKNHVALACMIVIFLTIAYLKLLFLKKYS

[6] = Whole-body PBPK model drug-specific parameters; parameters: species or system human; conditions: Observed; for Ka: estimated from observed data
CDK4 = conditions: read-out: in vitro IC50 for inhibition of CDK4; cited from earlier work
CDK6 = conditions: read-out: in vitro IC50 for inhibition of CDK6; cited from earlier work
[7] = cited from earlier work; for observed CL/F / observed apparent volume of distribution (V/F): population pharmacokinetic analysis in patients with cancer
[8] = cited from earlier work; for observed unbound tumor concentration, median (range): patients with glioblastoma
[9] = rats; cited from earlier work
[10] = mice; cited from earlier work
glioblastoma = conditions: single‐agent treatment; cited from earlier work

Row | fraction unbound [1] | fraction unbound [2] | K m [3] [µM] | Vmax [3] [pmol/min/mg] | fuinc [3] | microsomal CLint [3] [µL/min/mg] | K m ([4]; HIM) [µM] | fumic [4] | microsomal CLint [4] [µL/min/mg] | Papp A→B at 1 h, 1 µM [5] [×10⁻⁶ cm/s] | CLABCB1,vitro (ABCB1) [µL/min/mg] | Papp A→B at 1 h, 1 µM (ABCB1) [×10⁻⁶ cm/s] | Papp A→B at 1 h, 1 µM (ABCG2) [×10⁻⁶ cm/s] | Lag time [6] [h] | Ka [6] | Structure (SMILES) | IC50 (CDK4) [µM] | IC50 (CDK6) [µM] | observed CL/F [7] [L/h] | observed apparent volume of distribution (V/F) [7] | brain penetration K p,uu [9] | other results
1 | […] | […] | […] | […] | […] | 15.9 | […] | […] | 4.29 | 9.09 ± 2.21 | 800 | […] | 7.98 ± 0.42 | […] | 0.197 | CCN1CCN(Cc2ccc(Nc3ncc(F)c(-c4cc(F)c5nc(C)n(C(C)C)c5c4)n3)nc2)CC1 [Abemaciclib, abemaciclib] | […] | […] | […] | […] | […] | Vmax ([4]; HIM): 494.3 pmol/min/mg; observed CSF concentrations (range) ([8]; 10 patients, daily or twice daily oral 50–275 mg for 15 days): […]; observed mean CSF K p,uu ([8]; patients): 0.70; brain penetration K p,uu [10]: […]; patients with glioblastoma who achieved stable disease (glioblastoma): […]
2 | 0.126 | […] | 78.1 |  | […] | […] | 70.4 | […] | […] | […] | […] | […] | 7.73 ± 0.25 | […] | 0.367 | CC(=O)c1c(C)c2cnc(Nc3ccc(N4CCNCC4)cn3)nc2n(C2CCCC2)c1=O [Palbociclib, palbociclib] | […] | […] | […] | 2,342 L | […] | brain penetration K p,uu [10]: […]
3 | 0.125 | 0.044 | 13.4 | 313.7 | […] | 23.4 | 28.8 | […] | […] | 7.17 ± 1.85 | […] | 1.77 ± 0.82 | […] | 0.5 | 0.8 | CN(C)C(=O)c1cc2cnc(Nc3ccc(N4CCNCC4)cn3)nc2n1C1CCCC1 [Ribociclib, ribociclib] | […] | 0.039 |  |  |  | observed apparent oral clearance (CL/F) ([7]; 900 mg q.d. for 5 days, glioblastoma patients): […]; observed median CSF K p,uu ([8]; 12 patients with glioblastoma, 900 mg q.d. for 5 days): 1.8; observed unbound tumor concentration, median (range) ([8]; enhancing tumor regions): […]; observed unbound tumor concentration, median (range) ([8]; non‐enhancing tumor regions): […]
4 |  |  |  |  |  |  |  |  |  |  |  |  |  |  |  | COc1cc2ncnc(Nc3ccc(F)c(Cl)c3)c2cc1OCCCN1CCOCC1 [gefitinib] |  |  |  |  |  | efflux ratio at 1 h, 1 µM (ABCG2; with Ko143 1 µM in the top chamber): 8.86
